Laboratory results: ChEMBL document CHEMBL2163271, “Antitumor agents 295. E-ring hydroxylated antofine and cryptopleurine analogues as antiproliferative agents: design, synthesis, and mechanistic studies” (J Med Chem, 2012)
Activity calls are given as the source filed them. No cut-off for these calls is given here.

Columns and labels:
A549 [1] = test: Cytotoxicity against human A549 cells after 2 hrs by methylene blue staining-based spectrophotometric analysis; format: functional, cell-based; details: A549, 2 h
DU-145 = test: Cytotoxicity against human DU145 cells after 2 hrs by methylene blue staining-based spectrophotometric analysis; format: functional, cell-based; details: DU-145, 2 h
KB = test: Cytotoxicity against human KB cells after 2 hrs by methylene blue staining-based spectrophotometric analysis; format: functional, cell-based
[2] = Cytotoxicity against human KBVIN cells overexpressing P-gp after 2 hrs by methylene blue staining-based spectrophotometric analysis; format: functional, cell-based
PC-9 = test: Cytotoxicity against human PC9 cells assessed as cell viability after 48 hrs by SRB assay; format: functional, cell-based; details: PC-9, 48 h
Outline: (§1)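 Human NSCLC lines (CL1-0, CL1-5, PC9, PC9IR) exposed to increasing compound concentrations for 48 h. Growth read by sulforhodamine B (SRB) staining, with IC50 in nM taken from the dose-response.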

HCT-8 = test: Cytotoxicity against human HCT8 cells after 2 hrs by methylene blue staining-based spectrophotometric analysis; format: functional, cell-based; details: HCT-8, 2 h
[3] = Cytotoxicity against human PC9IR cells assessed as cell viability after 48 hrs by SRB assay; format: functional, cell-based; outline: as §1
A549 [4] = test: Downregulation of HSP90 protein expression in human A549 cells at 3.6 to 100 nM after 48 hrs by Western blot analysis; format: functional, cell-based
Outline: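 A549 cells treated with graded compound concentrations for 48 h. Whole-cell extracts were immunoblotted with antibody against HSP90.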

[5] = Cytotoxicity against human CL1-0 cells assessed as cell viability after 48 hrs by SRB assay; format: functional, cell-based; details: CL1-0, 48 h; outline: as §1
MRC5 = test: Cytotoxicity against human MRC5 cells assessed as cell viability after 48 hrs by SRB assay; format: functional, cell-based; details: MRC5, 48 h
A549 [6] = test: Downregulation of beta-catenin protein expression in human A549 cells at 3.6 to 100 nM after 48 hrs by Western blot analysis
[7] = Cytotoxicity against human CL1-5 cells assessed as cell viability after 48 hrs by SRB assay; format: functional, cell-based; details: CL1-5, 48 h; outline: as §1
A549 [8] = test: Downregulation of cyclin D protein expression in human A549 cells at 3.6 to 100 nM after 48 hrs by Western blot analysis; format: functional, cell-based
A549 [9] = test: Cytotoxicity against human A549 cells assessed as cell viability after 48 hrs by SRB assay; format: functional, cell-based; details: A549, 48 h
SK-BR-3 = test: Cytotoxicity against human SKBR3 cells after 2 hrs by methylene blue staining-based spectrophotometric analysis; format: functional, cell-based; details: SK-BR-3, 2 h

SMILES | IC50 (A549 [1]) [nM] | IC50 (DU-145) [nM] | IC50 (KB) [nM] | IC50 [2] [nM] | also measured
CC[C@@]1(O)CCN2Cc3c(c4cc(OC)c(OC)cc4c4cc(OC)ccc34)C[C@H]2C1 | 990 | 770 | 920 | 870 | –
COc1ccc2c3c(c4cc(OC)c(OC)cc4c2c1)C[C@H]1CC(=O)CN1C3 | 290 | 710 | 500 | 430 | –
COc1ccc2c3c(c4cc(OC)c(OC)cc4c2c1)C[C@H]1CCCCN1C3 [CRYPTOPLEURINE] | 1.38 | 1.59 | 1.51 | – | IC50 (PC-9): 5.5 nM; IC50 (HCT-8): 1.91 nM; IC50 [3]: 6.8 nM; Activity (A549 [4]): Active; IC50 [5]: 5 nM; IC50 (MRC5): 14 nM; Activity (A549 [6]): Active; IC50 [7]: 1.8 nM; Activity (A549 [8]): Active; IC50 (A549 [9]): 1.9 nM
COc1ccc2c3c(c4cc(OC)c(OC)cc4c2c1)C[C@H]1C[C@H](O)[C@@H](O)CN1C3 | 550 | 600 | 840 | 2170 | –
COc1ccc2c3c(c4cc(OC)c(OC)cc4c2c1)C[C@H]1C[C@@H](O)CCN1C3 | 72 | 59 | 43 | 78 | IC50 (SK-BR-3): 295 nM
COc1ccc2c3c(c4cc(OC)c(OC)cc4c2c1)C[C@H]1[C@H](O)CCN1C3 | 270 | 850 | 500 | 640 | –
COc1ccc2c3c(c4cc(OC)c(OC)cc4c2c1)C[C@H]1[C@H](O)CCCN1C3 | 69 | 200 | 300 | 120 | –
COc1ccc2c3c(c4cc(OC)c(OC)cc4c2c1)C[C@H]1[C@@H](O)CCCN1C3 | 10 | 33 | 25 | 25 | –
COC1=C[C@@H]2Cc3c(c4ccc(OC)cc4c4cc(OC)c(OC)cc34)CN2C1 | 5970 | 10300 | 12000 | 2640 | –
COc1ccc2c3c(c4cc(OC)c(OC)cc4c2c1)C[C@H]1CCC(=O)CN1C3 | 910 | 1700 | 734 | 1480 | IC50 (SK-BR-3): 3340 nM
COc1ccc2c3c(c4cc(OC)c(OC)cc4c2c1)C[C@H]1[C@@H](O)CCN1C3 | 2810 | 3200 | 1830 | 3420 | –
